# Measurements: ChEMBL document CHEMBL3758119, “Functionalized imidazolium and benzimidazolium salts as paraoxonase 1 inhibitors: Synthesis, characterization and molecular docking studies” (Bioorg Med Chem, 2016)
# Target: T1, Serum paraoxonase/arylesterase 1 (Homo sapiens, UniProt P27169)
# Experiment: Inhibition of human serum PON1 using paraoxon as substrate by spectrophotometric analysis
# Conditions: not given; call rule not given here
# In short: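 PON1 purified from human serum (ammonium sulphate precipitation, then hydrophobic interaction chromatography; stored with 2 mM CaCl2). Paraoxon 2 mM final; p-nitrophenol release followed at 412 nm for 2 min at 37 °C. Five inhibitor concentrations tested. Activity without compound taken as 100%. Measured in duplicate and corrected for non-enzymatic hydrolysis. IC50 read from activity-percentage graphs.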
# T1 sequence (P27169 whole entry): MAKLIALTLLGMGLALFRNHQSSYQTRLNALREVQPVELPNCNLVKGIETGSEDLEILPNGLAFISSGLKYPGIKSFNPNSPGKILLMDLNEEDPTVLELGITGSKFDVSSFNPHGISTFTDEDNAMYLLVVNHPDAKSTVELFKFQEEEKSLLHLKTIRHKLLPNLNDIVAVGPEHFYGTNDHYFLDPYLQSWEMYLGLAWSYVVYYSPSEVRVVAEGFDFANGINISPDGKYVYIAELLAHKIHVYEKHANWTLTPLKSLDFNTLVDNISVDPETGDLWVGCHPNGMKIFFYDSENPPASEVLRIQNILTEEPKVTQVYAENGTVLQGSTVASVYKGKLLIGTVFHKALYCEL
row,SMILES,IC50
1,Cc1n(C)cc[n+]1Cn1nnc2ccccc21.[Cl-],Not Active
2,COc1cc(C[n+]2cn(Cn3nnc4ccccc43)c3ccccc32)cc(OC)c1OC.[Cl-],Not Active
3,Cn1cc[n+](Cn2nnc3ccccc32)c1.[Cl-],Not Active
4,CCCCn1cc[n+](Cn2nnc3ccccc32)c1.[Cl-],Not Active
5,[Cl-].c1ccc2c(c1)nnn2Cn1c[n+](Cn2nnc3ccccc32)c2ccccc21,Not Active

# Same assay, conditions: read-out: IC50
row,SMILES,IC50 [µM]
1,Cc1cc(C)c2c(CCl)cc(=O)oc2c1,31.4
2,c1ccc(C[n+]2cn(Cn3nnc4ccccc43)c3ccccc32)cc1,2060
3,c1ccc2c(c1)ncn2Cn1nnc2ccccc21,564
4,CC(C)(C)c1ccc2oc(=O)cc(CCl)c2c1,40
5,Cc1n(C)cc[n+]1Cc1nc2ccccc2[nH]1,626
6,Cn1cc[n+](Cc2nc3ccccc3[nH]2)c1,19
7,Cc1ccc2c(C[n+]3cn(Cn4nnc5ccccc54)c4ccccc43)cc(=O)oc2c1C,237
8,CCCCn1cc[n+](Cc2cc(=O)oc3cc(C)cc(C)c23)c1,6.37
9,Cc1ccc2c(CCl)cc(=O)oc2c1C,21.4
10,O=C1COc2ccc(C(=O)C[n+]3cn(Cn4nnc5ccccc54)c4ccccc43)cc2N1,8.76
11,Cc1cc(C)c2c(C[n+]3ccn(C)c3C)cc(=O)oc2c1,317
12,CCCCn1cc[n+](Cc2nc3ccccc3[nH]2)c1,29
13,CC(C)(C)c1ccc2oc(=O)cc(C[n+]3cn(Cn4nnc5ccccc54)c4ccccc43)c2c1,627
14,Cc1cc(C)c2c(C[n+]3ccn(C)c3)cc(=O)oc2c1,23.7
15,Cc1ccc(-c2cc3cc(O)c(O)cc3oc2=O)cc1,3
16,CCCC[n+]1cn(Cn2nnc3ccccc32)c2ccccc21,3330

# Target: T1, Serum paraoxonase/arylesterase 1
# Experiment: Competitive inhibition of human serum PON1 using paraoxon as substrate by Lineweaver-Burk plot analysis
# Conditions: not given
# In short: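 Human serum PON1 purified by ammonium sulphate precipitation (60–80%) and hydrophobic interaction chromatography, stored with 2 mM CaCl2. Paraoxon hydrolysis followed by p-nitrophenol appearance at 412 nm for 2 min at 37 °C, pH 8.00. Eight paraoxon concentrations (0.5–1.2 mM) run at two inhibitor concentrations (6.7 µM and 4.7 µM). Readings taken in duplicate and corrected for non-enzymatic hydrolysis. Ki and inhibition type taken from Lineweaver–Burk plots.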
row,SMILES,Ki [µM]
1,CCCCn1cc[n+](Cc2cc(=O)oc3cc(C)cc(C)c23)c1,2.39
